In ChEMBL document CHEMBL3297739 (J Med Chem, 2014):

How the values were obtained:
[1] = biological target: T1, Farnesyl pyrophosphate synthase (Homo sapiens, UniProt P14324); experiment: Allosteric inhibition of human recombinant FPPS using GPP and [3H]IPP as substrate incubated with enzyme for 10 mins prior to substrate addition by liquid scintillation counting analysis
T1 sequence (P14324 whole entry): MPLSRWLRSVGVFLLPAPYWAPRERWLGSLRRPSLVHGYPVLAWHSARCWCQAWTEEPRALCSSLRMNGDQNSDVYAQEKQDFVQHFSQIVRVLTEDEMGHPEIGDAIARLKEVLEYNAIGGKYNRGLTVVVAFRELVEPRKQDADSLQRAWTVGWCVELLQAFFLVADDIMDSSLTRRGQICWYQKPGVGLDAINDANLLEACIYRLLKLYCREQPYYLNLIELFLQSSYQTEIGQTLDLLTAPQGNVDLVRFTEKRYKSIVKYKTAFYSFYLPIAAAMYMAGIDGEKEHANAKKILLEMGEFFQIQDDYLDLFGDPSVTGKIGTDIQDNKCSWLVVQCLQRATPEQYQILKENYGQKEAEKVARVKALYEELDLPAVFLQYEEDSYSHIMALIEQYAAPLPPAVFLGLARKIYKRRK

[2] = biological target: T1, Farnesyl pyrophosphate synthase; experiment: Binding affinity to human FPPS by […] in absence of Mg2+ ions
In short: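 ITC at 30 °C. One 1 μL ligand injection was followed by 18 injections of 2 μL. Heats of dilution from control titrations were subtracted.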

[3] = Dissociation constant, pKa of P(O)O-OH group of compound; format: physicochemical
[4] = biological target: T2, Farnesyl pyrophosphate synthase (Homo sapiens) (UniProt P14324); experiment: Allosteric inhibition of human recombinant FPPS using GPP and [3H]IPP as substrate at 20 uM incubated with enzyme for 10 mins prior to substrate addition by liquid scintillation counting analysis
T2 sequence (whole entry): T1 sequence (P14324 whole entry)

[5] = Cytotoxicity against human SH-SY5Y cells assessed as LDH release after 48 hrs (reference value: 0%); format: cell-based
In short: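 SH-SY5Y neuroblastoma cells were grown in serum for 5 days, then exposed to inhibitor (1–500 nM range). LDH activity in the medium was measured with a commercial kit. Values are % activity relative to untreated cells, which were set to 0%.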

IC50 [1]	Structure (SMILES)	Activity [5]	other results
	Cc1ccc(-c2cc3c(NCP(=O)(O)O)ncnc3s2)cc1		Kd [2]: 9.2 µM; pKa [3]: 6.8
0.033 µM	O=P(O)(O)C(Cc1cccnc1)P(=O)(O)O		
3.3 µM	Cc1ccc(-c2cc3c(NCP(=O)(O)O)ncnc3s2)cc1Cl		
> 20 µM	Cc1ccc(-c2cc3c(NCCP(=O)(O)O)ncnc3s2)cc1		inhibition [4]: 40%
	Cc1ccc(-c2cc3c(NC(P(=O)(O)O)P(=O)(O)O)ncnc3s2)cc1		Kd [2]: 56 µM
26 µM	Cc1ccc(-c2cc3c(CCP(=O)(O)O)ncnc3s2)cc1		pKa [3]: 7.7
	O.O=P(O)(O)C(O)(Cn1ccnc1)P(=O)(O)O [ZOLEDRONIC ACID]	60%	
	O=C(O)Cn1c(C(=O)O)cc2ccc3ccccc3c21	3%	
	O=P(O)(O)C(O)(Cc1cccnc1)P(=O)(O)O [RISEDRONIC ACID]	60%	
	O=P(O)(O)C(Nc1ncnc2sc(-c3ccc(OC4CC4)cc3)cc12)P(=O)(O)O	-1%	
> 20 µM	Cc1ccc(-c2cc3c(NCC(=O)O)ncnc3s2)cc1		inhibition [4]: 27%
1.2 µM	Cc1ccc(-c2cc3c(NC(c4ccccc4)P(=O)(O)O)ncnc3s2)cc1Cl (centres undefined)	-7%	
	O=P(O)(O)C(Nc1cncc(-c2ccc(OC3CC3)cc2)c1)P(=O)(O)O	0%	

Structure (SMILES)	IC50 [1]	Activity [5]	other results
O=P(O)(O)CCc1cccnc1	> 800 µM		
